A selection: hits, their analogues and other compounds. The true share with any hit is near 3.7%.
KCNQ1 block – human KCNQ1 channel inhibition | P51787 | CHO-K1 KCNQ1, FluxOR thallium flux fluorescence; hits give high values | B-score at 10 µM | actives 1.3% (n = 310,000);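 active means compounds whose thallium flux B-score, printed positive for inhibition, exceeds three library SD while starting fluorescence stays within three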;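 further: channel opened by potassium depolarization with thallium stimulus after 20 min compound exposure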
KCNQ1 act – potentiators or activators of human KCNQ1 potassium channel; AID 2648; CHO-K1 KCNQ1, thallium flux FluxOR fluorescence; hits give high values; B-score at 10 µM; actives 0.35% (n = 310,000);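 active means fluorescence ratio B-score, a plate-corrected score, at least three library SD, with initial intensity B-score within 5 SD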
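System: Stable KCNQ1 CHO-K1 line | Incubation: 90 min dye loading and 20 min compound exposure, both at room temperature | Measure: Ratio B score | Medium: Assay buffer for compound exposure, DMSO matched across wells | Compound dosing: Single-concentration screen | Probe or stimulus: K+/Tl+ depolarizing stimulus | Measured by: Kinetic FluxOR fluorescence, 10 s baseline plus 110 s post-stimulus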
hERG rescue – compounds protecting human hERG from proarrhythmic drug block | Q12809 | CHO-hERG, FluxOR thallium flux, dofetilide IC70 present | activation (rescue from dofetilide block), less the hit threshold, % at 10 µM | actives 0.51% (n = 310,000);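 active means activation above the mean of controls blocked by dofetilide plus 5 SD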;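 further: thallium influx through hERG after potassium depolarization seen as dye fluorescence rise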
Target sequence (Q12809 whole entry, looked up): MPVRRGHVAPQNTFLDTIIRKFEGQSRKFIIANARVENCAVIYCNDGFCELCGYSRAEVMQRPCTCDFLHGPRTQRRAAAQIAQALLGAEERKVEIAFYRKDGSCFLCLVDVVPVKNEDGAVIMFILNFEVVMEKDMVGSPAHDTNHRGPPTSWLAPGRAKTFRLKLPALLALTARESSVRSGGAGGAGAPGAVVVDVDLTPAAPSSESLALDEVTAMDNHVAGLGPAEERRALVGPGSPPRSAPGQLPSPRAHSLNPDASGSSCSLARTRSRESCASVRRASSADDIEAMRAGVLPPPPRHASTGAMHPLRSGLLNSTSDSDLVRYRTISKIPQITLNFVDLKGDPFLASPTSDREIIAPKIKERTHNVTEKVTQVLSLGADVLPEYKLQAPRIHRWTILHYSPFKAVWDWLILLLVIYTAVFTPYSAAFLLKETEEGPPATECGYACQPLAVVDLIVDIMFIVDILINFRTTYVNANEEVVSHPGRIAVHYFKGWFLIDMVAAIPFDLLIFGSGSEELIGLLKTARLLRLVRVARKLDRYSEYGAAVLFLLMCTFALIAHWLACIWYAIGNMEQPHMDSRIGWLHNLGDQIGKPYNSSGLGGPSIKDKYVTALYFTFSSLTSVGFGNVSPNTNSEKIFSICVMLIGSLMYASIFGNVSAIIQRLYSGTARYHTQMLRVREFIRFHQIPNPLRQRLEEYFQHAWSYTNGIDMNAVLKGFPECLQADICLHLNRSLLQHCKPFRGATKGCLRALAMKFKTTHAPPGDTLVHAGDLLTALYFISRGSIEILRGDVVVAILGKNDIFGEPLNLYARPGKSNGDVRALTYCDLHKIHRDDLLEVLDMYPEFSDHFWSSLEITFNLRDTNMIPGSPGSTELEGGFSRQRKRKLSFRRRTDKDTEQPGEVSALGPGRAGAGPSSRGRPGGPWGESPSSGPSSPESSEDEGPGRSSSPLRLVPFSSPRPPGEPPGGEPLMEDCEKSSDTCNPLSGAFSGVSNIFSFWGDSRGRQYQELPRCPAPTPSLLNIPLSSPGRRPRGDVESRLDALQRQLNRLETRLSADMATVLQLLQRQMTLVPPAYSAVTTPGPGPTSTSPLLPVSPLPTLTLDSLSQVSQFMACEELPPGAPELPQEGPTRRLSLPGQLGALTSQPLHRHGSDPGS
Kir21 inh – blocks the mouse Kir2.1 inward-rectifier potassium channel. P35561. HEK293-Kir2.1, FluxOR thallium flux fluorescence; hits give low values. B-score at 10 µM. actives 0.85% (n = 310,000);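 active means fluorescence ratio B-score at or below minus 3 SD of library scores, with starting-brightness B-score within 2 SD, cut at about -4.2 in these data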;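 further: channel flux triggered by added potassium and thallium sulfate stimulus; B-score of peak minus minimum fluorescence over baseline after thallium stimulus; more negative B-score means stronger Kir2.1 block with less thallium influx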
KCNK9 inh – blocks the human KCNK9 two-pore domain potassium channel; HEK293 KCNK9, FluxOR thallium flux fluorescence; hits give low values; B-score at 10 µM; actives 1.2% (n = 310,000);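 active means ratio B-score over 3 SD below the library mean, with starting fluorescence within 5 SD of its mean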;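 further: negative B-score means less thallium flux so channel inhibition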
KCNK3 inh – human KCNK3 channel inhibition, primary screen | O14649 | CHO-KCNK3 thallium flux, FluxOR fluorescence; hits give low values | B-score at 10 µM | actives 0.84% (n = 340,000);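 active means B-score under library mean minus 4 SD, starting fluorescence ratio at most library mean plus 5 SD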;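 further: more negative B-score means stronger inhibition of thallium flux through KCNK3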
KCNK9 block conf – confirmation of human KCNK9 potassium channel inhibitors. shares compounds with KCNK9 inh. HEK293 KCNK9 cells, FluxOR thallium flux fluorescence. inhibition, % at 10 µM. actives 43% (n = 4,900). AID 492992;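 active means thallium signal inhibited by more than 5 SD of the compound-free buffer control wells, on both duplicate plates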;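 further: 0% = assay buffer control wells without compound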
Kir21 sel – mouse Kir2.1 off-target activity of KCNK9 modulators; shares compounds with KCNK9 inh; Kir2.1 cells, FluxOR thallium flux fluorescence; inhibition, % at 10 µM; actives 4% (n = 4,900); AID 492993;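 active means thallium signal drop more than 5 SD beyond the mean of the no-compound control wells, seen in both duplicate plates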;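 further: signal is fluorescence rise after thallium addition divided by baseline fluorescence; plate controls were assay buffer only for no effect and full block by chlorpromazine control for full effect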
HEK293 Tl ctr – second check of KCNK9 modulator effects in non-induced HEK293 cells | FluxOR thallium flux | inhibition, % at 10 µM | actives 40% (n = 4,900) | shares compounds with KCNK9 inh;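 active means thallium signal drop beyond 5 SD of the untreated control mean, on both duplicate plates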;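 further: plate controls were buffer only IC0 wells for no effect and SID17386958 at its maximal inhibitory level for full effect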
* hit, by the source's call; i = inactive; nt = not tested or not shown.

SMILES | KCNQ1 block | KCNQ1 act | hERG rescue | Kir21 inh | KCNK9 inh | KCNK3 inh | KCNK9 block conf | Kir21 sel | HEK293 Tl ctr
Cc1ccccc1Nc1nnc(SCc2cc([N+](=O)[O-])cc3c2OCOC3)s1 | i | i | -8 | -2.3 | -8.9* | i | i | i | i
CC(C)(C)CCN1CCC(CN2CCNC(=O)C2=O)CC1 | nt | nt | nt | nt | nt | i | nt | nt | nt
Cc1ccc(Cn2ccc(NC(=O)c3noc4c3CCc3ccccc3-4)n2)cc1 | i | i | -6 | 0.27 | i | i | nt | nt | nt
Cc1cccn2cc(CSc3nnc(Nc4ccc(C(C)C)cc4)s3)nc12 | i | i | -5 | -0.06 | i | i | i | i | i
Cc1ccc(CSCc2nc3ccccc3[nH]2)cc1 | i | i | -3 | -0.6 | i | i | nt | nt | nt
COc1ccc(-n2c(SCCC#N)nnc2-c2cc(Cl)ccc2OC)cc1Cl | i | i | -16 | -0.37 | -11* | i | 29%* | i | 41%*
Cc1ccc(CN2CCN(/N=C\C(Br)=C\c3ccccc3)CC2)cc1 | i | i | -1 | -0.06 | i | i | i | i | i
COc1ccc(CCNC(=O)c2ccc(Cl)c(S(=O)(=O)N(C)c3ccccc3)c2)cc1 | i | i | -8 | -0.18 | i | i | i | i | i
O=[N+]([O-])/C(Cl)=C(/NCCO)C(Cl)=C(Cl)Cl | nt | nt | nt | nt | nt | i | nt | nt | nt
Cc1ccc(NC(=O)c2sccc2SCc2cccc(C(F)(F)F)c2)cc1 | 10* | i | -10 | 0.28 | -14* | i | 64%* | 48%* | 50%*
O=C(Nc1ccccc1)Nc1ccc(-n2ccc(C(F)(F)F)n2)cc1 | 6* | i | -19 | -0.18 | -9* | i | 48%* | i | i
N#C/C(=C\c1c(Cl)cccc1Cl)c1nc2ccccc2o1 | i | i | -14 | 0 | i | i | i | i | i
O=c1c2ccccc2c(=O)n2n1Cc1ccccc1C2 | i | i | -12 | 0.03 | i | i | nt | nt | nt
COc1ccc(NC(=O)N(C)C[C@H]2Oc3ccc(NS(=O)(=O)c4ccccc4)cc3C(=O)N([C@H](C)CO)C[C@@H]2C)cc1 | nt | nt | nt | nt | nt | i | nt | nt | nt
O=S(=O)(c1ccc(Cl)s1)N1CCN(Cc2ccccc2)CC1 | i | i | -7 | -0.01 | i | i | i | i | i
Nc1nnnn1-c1cccc([N+](=O)[O-])c1 | nt | nt | nt | nt | nt | i | nt | nt | nt
Cc1nc(CSc2nsc(/C=C/N(C)C)c2C#N)cs1 | i | i | -9 | -0.63 | i | i | nt | nt | nt
O=C(/C=C/c1ccc(-c2ccccc2[N+](=O)[O-])o1)c1ccccc1 | i | i | -29 | -0.06 | -8.5* | i | 40%* | i | 28%*
C#CCOc1ccc(Cl)cc1/C=N/O | i | i | -3 | -1.4 | i | i | nt | nt | nt
Cc1ccc(C(=O)Nc2ccc(N3CCOCC3)nc2)cc1 | i | i | -10 | 0.03 | i | i | nt | nt | nt
O=C(COc1ccc(Cl)cc1Cl)NCCCCc1ccccc1 | i | i | -12 | 0.55 | i | i | i | i | 24%*
CCCCCCCc1ccc(-c2ccc(O)cc2)nc1 | i | i | -3 | -0.44 | i | i | i | i | i
Fc1ccccc1COc1ccc(-c2nnn(Cc3ccccc3F)n2)cc1 | i | i | -6 | -0.1 | i | i | i | i | i
Cc1ccccc1NC(=S)NCc1ccc2[nH]c3c(c2c1)CCCC3 | i | i | -10 | -0.66 | i | i | i | i | i
Cc1ccc(C23CC4CC(CC(CC(=O)N5CCOCC5)(C4)C2)C3)cc1 | i | i | -16 | -0.7 | i | i | i | i | i
SMILES | KCNQ1 block | KCNQ1 act | hERG rescue | Kir21 inh | KCNK9 inh | KCNK3 inh | KCNK9 block conf | Kir21 sel | HEK293 Tl ctr
Oc1ccc(-c2nc3c4c(ncn3n2)-c2ccccc2CC42CCCC2)cc1 | i | i | -7 | -0.84 | -9* | i | 36%* | i | 35%*
Cc1cccc(-c2noc(CN(C(=O)C(c3ccccc3)c3ccccc3)C(C)C)n2)c1 | 6* | i | -9 | -0.55 | -17* | -12* | 54%* | i | i
CSc1ccc(C(=O)C2CCCN(Cc3cccc4nccnc34)C2)cc1 (stereo not given) | i | i | -18 | -0.25 | i | i | i | i | i
COc1ccc(C(=O)C2CCCN(Cc3cccn3-c3ccccn3)C2)cc1F (stereo not given) | i | i | -29 | -0.86 | i | i | nt | nt | nt
COc1cc(C2Nc3ccccc3C(=O)N2c2ccccc2)ccc1O (stereo not given) | i | i | -3 | 0.61 | i | i | nt | nt | nt
C=CCN(C(=O)c1oc2c(Cl)cc(C)cc2c1C)C1CCS(=O)(=O)C1 (stereo not given) | i | i | -7 | -1.9 | i | i | i | i | i
Cc1ccc(-c2ocnc2C(=O)Nc2ccccc2NC(=O)c2ccccn2)cc1 | i | i | -7 | 1.9 | i | i | nt | nt | nt
Cc1ccccc1-c1nc2cc(NC(=O)C3CC3)ccc2o1 | i | i | -7 | -1.6 | -8.7* | i | i | i | i
CCOc1ccc(Br)cc1C1=NN(C(C)=O)C(c2ccc([N+](=O)[O-])s2)O1 (stereo not given) | i | i | -7 | 0 | -10* | -10* | 63%* | i | 40%*
CC1(c2ccc(OCC#N)cc2)C=C(c2ccc(OCC#N)cc2)n2nc(C(F)(F)F)nc2N1 (stereo not given) | i | i | -7 | -0.11 | -9.2* | i | 43%* | i | 44%*
COC(=O)C1=C(C)N(Cc2ccccc2)C(=NCC2CC2)N[C@H]1c1ccccc1 | nt | nt | nt | nt | nt | i | nt | nt | nt
O=C1C(Cl)=C(N2CCN(Cc3ccccc3)CC2)C(=O)N1Cc1ccccc1 | i | i | -3 | 0.16 | i | i | i | i | i
O=C(CN1CCN(c2cccc(C(F)(F)F)c2)CC1)Nc1cccc(C(F)(F)F)c1 | 9* | i | -17 | -0.4 | i | i | i | i | i
COc1cc2c(cc1OC)C(c1cc(OC)c(OC)cc1[N+](=O)[O-])N(C(C)=O)CC2 (stereo not given) | i | i | -5 | 0.73 | i | i | nt | nt | nt
